Measurements: article PMC6644768 (ACS Omega, 2018)
Values belong to the compound of their own block, whether it stands above or below them.

How the values were obtained:
Assay type in all cases: cell-based
[1] = test system: ROS in HeLa cells; assay: Intracellular ROS by DCFDA dye; conditions: 6 h, control 2.4 ± 0.1
[2] = test system: tubulin in HeLa cells; assay: Soluble and polymeric tubulin in cells by western blot; conditions: 25 nM, control 2.1 ± 0.4
[3] = test system: MCF-7 cells; assay: IC50 determination, sulforhodamine B assay, MCF-7; conditions: MCF-7, one cell cycle
How it was run: (§1)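 Sulforhodamine B proliferation assay as run for A549, but with cells exposed to test compound for one cell cycle. Read-out: TCA fixation, dye binding, Tris solubilization, absorbance at 520 nm. IC50 fitted by nonlinear regression; each cell line determined three times independently. Culture media: HeLa and MCF-7 in Eagle's MEM; L929 and B16F10 in DMEM; MCF 10A in DMEM/F12K with 10% FBS, EGF, hydrocortisone and insulin.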

[4] = test system: HeLa cells; assay: PI staining of dead cells; conditions: 20 nM, 24 h; control 6%
How it was run: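 HeLa cells on coverslips (2.5 × 10^4 cells/well, 24 h) given vehicle (0.1% DMSO), 75 or 200 nM test compound, or 20 nM reference agent for 24 h. Plates centrifuged at 2500 rpm for 15 min and washed in PBS. Cells stained with propidium iodide for 15 min at room temperature in the dark and imaged. PI-positive cells counted as a percentage. Two independent sets.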

[5] = test system: A549 cells; assay: Scratch wound healing assay; conditions: 100 nM
[6] = test system: HeLa cells; assay: Mitotic index by Hoechst 33258 staining; conditions: 20 nM; control 3 ± 0.6
How it was run: (§2)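 HeLa cells exposed to 75 and 200 nM test compound or 20 nM reference agent for 12 h. Cells immunostained for phospho-histone H3 (Ser10), with DNA counterstained by Hoechst 33258. Mitotic index scored either from DNA morphology or as phospho-H3-positive cells. Experiment performed three times; error given as standard deviation.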

[7] = test system: A549 cells; assay: IC50 determination, sulforhodamine B assay, A549; conditions: A549 cell line, 24 h
How it was run: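 A549 cells (F-12K medium, 10% FBS) plated at 10 000 cells/well and grown 24 h, then exposed to a range of test compound concentrations for 24 h. Sulforhodamine B read-out: fixation in 50% TCA for 1 h at 4 °C, then 0.4% dye in 1% acetic acid for 1 h, 1% acetic acid washes, and solubilization in 10 mM Tris pH 10.0. Absorbance read at 520 nm. IC50 from nonlinear regression, three independent determinations.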

[8] = test system: HeLa cells; assay: Mitotic index by phospho-histone H3 staining; conditions: 20 nM; control 3 ± 0.2
How it was run: as §2

[9] = test system: MCF 10A cells; assay: IC50 determination, sulforhodamine B assay, MCF 10A; conditions: one cell cycle
How it was run: as §1

SMILES: OO [Compound H2O2, H2O2]
- fluorescence intensity of DCFDA per cell ([1]; 100 μM): 4.5 ± 0.2

SMILES: CC[C@]1(O)C[C@@H]2CN(CCc3c([nH]c4ccccc34)[C@@](C(=O)OC)(c3cc4c(cc3OC)N(C)[C@H]3[C@@](O)(C(=O)OC)[C@H](OC(C)=O)[C@]5(CC)C=CCN6CC[C@]43[C@@H]65)C2)C1 [vinblastine]
- ratio of polymeric to soluble tubulin [2]: 1.4 ± 0.9

- IC50 [3]: 0.018 ± 0.003 µM
- IC50 [7]: 0.112 ± 0.007 µM
- IC50 [9]: 0.144 ± 0.031 µM
SMILES: COc1ccc(/C=C\c2cc(OC)c(OC)c(OC)c2)cc1O [CA-4, combretastatin A-4]
- PI-stained positive cells [4]: 87%
- inhibition of migration of A549 cells ([5]; 10 h): 77 ± 5%
- rate of migration ([5]; vehicle 3 ± 0.7): 0.4 ± 0.2 μm/h
- mitotic index, Hoechst staining [6]: 40 ± 1.2
- mitotic index, phospho-histone staining (percentage of mitotic cells) [8]: 38 ± 0.3%
- fluorescence intensity of DCFDA per cell ([1]; 20 nM): 3.6 ± 0.4
